Reference: ChEMBL document CHEMBL1149098, “Design, synthesis, and evaluation of novel thienopyrrolizinones as antitubulin agents” (J Med Chem, 2004)
Each block holds one molecule with its values, some of them ahead of it.

Tests used:
L1210 [1] = assay: In vitro antiproliferative activity against L1210 cell line, activity expressed as growth inhibition; assay type: functional; details: Mus musculus
In short: (§1)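 MTT proliferation assay. Adherent cells trypsinized and seeded at densities keeping controls in exponential growth. Drug exposure for four doubling times, at most 7 days. MTT (5 mg/mL stock) added for 4 h at 37 °C, formazan dissolved in DMSO, OD read at 540 nm. % growth from treated/control OD, tri- or hexaplicates averaged against log concentration. GI50 from linear regression on the linear zone.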

Homo sapiens [2] = assay: Compound was evaluated for anticancer activity in the hollow fiber assay, activity expressed as ip score; assay type: functional
In short: (§2)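 Mouse hollow-fiber model: PVDF fibres holding 12 human tumour cell lines implanted ip and sc. Drug in 10% DMSO in saline/Tween-80, given ip once daily for four doses at each of two dose levels, triplicate. Fibres collected the day after the last dose for viable cell mass. Each ≥50% reduction versus vehicle controls scores 2, summed per site.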

Homo sapiens [3] = assay: Compound was evaluated for anticancer activity in the hollow fiber assay, activity expressed as sc score; assay type: functional; in short: as §2
Homo sapiens [4] = species: Homo sapiens; assay: Compound was evaluated for anticancer activity in the hollow fiber assay, activity expressed as total score; assay type: functional; in short: as §2
MDA-N = assay: Cytotoxicity against human breast MDA-N cell line; assay type: functional
NCI-H522 = assay: Cytotoxicity against human NSCL NCI-H522 cell line; assay type: functional
SW-620 = assay: Cytotoxicity against human colon SW-620 cell line; assay type: functional
RXF 393 = assay: Cytotoxicity against human renal XF-393 cell line; assay type: functional
PC-3 = assay: Cytotoxicity against human prostate PC-3 cell line; assay type: functional
CCRF-CEM = assay: Cytotoxicity against human leukemia CCRF-CEM cell line; assay type: functional
M14 [5] = assay: Cytotoxicity against human melanoma M-14 cell line; assay type: functional
Mus musculus [6] = assay: In vivo anticancer activity against an ip P388 murine model after intraperitoneal administration of 100 mg/kg compound; assay type: functional
In short: (§3)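 Female B6D2F1 mice, 4–6 weeks old, 20–22 g, inoculated ip with 10^6 P388 leukemia cells. Single ip or iv injection on day 1 at the listed dose (range 25–400 mg/kg). BCNU run as internal reference. Median survival of treated versus control mice gives T/C (%). Activity threshold set at T/C 125%.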

Mus musculus [7] = assay: In vivo anticancer activity against an ip P388 murine model after intraperitoneal administration of 200 mg/kg compound; assay type: functional; in short: as §3
Mus musculus [8] = assay: In vivo anticancer activity against an ip P388 murine model after intraperitoneal administration of 25 mg/kg compound; assay type: functional; in short: as §3
Mus musculus [9] = assay: In vivo anticancer activity against an ip P388 murine model after intraperitoneal administration of 400 mg/kg compound; assay type: functional; in short: as §3
Mus musculus [10] = assay: In vivo anticancer activity against an ip P388 murine model after intraperitoneal administration of 50 mg/kg compound; assay type: functional; in short: as §3
Mus musculus [11] = assay: In vivo anticancer activity against an ip P388 murine model after intravenous administration of 100 mg/kg compound; assay type: functional; in short: as §3
Mus musculus [12] = assay: In vivo anticancer activity against an ip P388 murine model after intravenous administration of 200 mg/kg compound; assay type: functional; in short: as §3
Mus musculus [13] = assay: In vivo anticancer activity against an ip P388 murine model after intravenous administration of 25 mg/kg compound; assay type: functional; in short: as §3
Mus musculus [14] = assay: In vivo anticancer activity against an ip P388 murine model after intravenous administration of 400 mg/kg compound; assay type: functional; in short: as §3
Mus musculus [15] = assay: In vivo anticancer activity against an ip P388 murine model after intravenous administration of 50 mg/kg compound; assay type: functional; in short: as §3
Tubulin = Tubulin (Bos taurus, UniProt Q6B856+Q862L2+Q862F3); assay: Inhibitory concentration against calf tubulin polymerization; assay type: protein assay
In short: (§4)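 Calf brain tubulin purified by three assembly–disassembly cycles, about 2–3 mg/mL in 0.1 M MES, 0.5 mM MgCl2, 2 mM EGTA, 1 mM GTP, pH 6.6. Assembly followed continuously by turbidimetry at 37 °C. IC50 is the concentration halving the maximum assembly rate of drug-free tubulin. Deoxypodophyllotoxin measured the same day as reference.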

M14 [16] = assay: Cytotoxicity against human melanoma M-14 cell line from the NCI 60 tumoral cell line panel; assay type: functional
L1210 [17] = assay: Compound was tested for percentage of L1210 cells accumulated in the G2 + M + 8N phase of the cell cycle at 50 uM; assay type: functional, Mus musculus
In short: (§5)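 Flow cytometry of L1210 cells (2.5×10^5/mL) exposed to drug for 21 h (about two doubling times). Cells fixed in 70% ethanol, washed twice in PBS, then 30 min in PBS with 100 µg/mL RNAse and 25 µg/mL propidium iodide. 10 000 cells counted per sample. Reported as % of cells in G2 + M + 8N.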

A549 = assay: In vitro antiproliferative activity against A549 cell line; assay type: functional, Mus musculus; details: Homo sapiens; in short: as §1
A2780 = assay: In vitro antiproliferative activity against A2780 cell line; assay type: functional, Mus musculus; details: Homo sapiens; in short: as §1
B16 = assay: In vitro antiproliferative activity against B16 cell line; assay type: functional; details: Mus musculus; in short: as §1
DU-145 = assay: In vitro antiproliferative activity against DU145 cell line; assay type: functional, Mus musculus; details: Homo sapiens; in short: as §1
L1210 [18] = assay: In vitro antiproliferative activity against L1210 cell line; assay type: functional; details: Mus musculus; in short: as §1
KB = assay: In vitro antiproliferative activity against KBA1 cell line; assay type: functional, Mus musculus; details: Homo sapiens; in short: as §1
LS174T = assay: In vitro antiproliferative activity against LS174T cell line; assay type: functional, Mus musculus; details: Homo sapiens; in short: as §1
L1210 [19] = assay: Compound was tested for percentage of L1210 cells accumulated in the G2 + M + 8N phase of the cell cycle at 0.5 uM; assay type: functional, Mus musculus; in short: as §5
[20] = Inhibitory concentration against calf microtubule polymerization; assay type: functional, Bos taurus; in short: as §4
OVCAR-3 = assay: In vitro antiproliferative activity against OVCAR-3 cell line; assay type: functional, Mus musculus; details: Homo sapiens; in short: as §1
P388 = assay: In vitro antiproliferative activity against P388 cell line; assay type: functional; details: Mus musculus; in short: as §1
HT-29 = assay: In vitro antiproliferative activity against HT-29 cell line; assay type: functional, Mus musculus; details: Homo sapiens; in short: as §1

SMILES: O=C1c2cccc(-c3ccco3)c2-n2cccc21
GI50 (L1210 [1]): 27.6 µM

SMILES: CCCOc1ccc(-c2csc3c2-n2cccc2C3=O)cc1
GI50 (L1210 [1]): 28.1 µM

SMILES: COc1ccc(-c2csc3c2-n2cccc2/C3=N/OCCCN(C)C)cc1
GI50 (L1210 [1]): 3.9 µM

SMILES: COc1ccc(-c2csc3c2-n2cccc2C3=O)cc1
Activity (Homo sapiens [2]): 16
Activity (Homo sapiens [3]): 0
Activity (Homo sapiens [4]): 16
GI50 (L1210 [1]): 0.19 µM
GI50 (MDA-N): 0.0126 µM
GI50 (NCI-H522): 0.0158 µM
GI50 (SW-620): 0.0251 µM
GI50 (RXF 393): 0.0631 µM
GI50 (PC-3): 0.0398 µM
GI50 (CCRF-CEM): 0.0316 µM
GI50 (M14 [5]): 0.0316 µM

SMILES: O=C1c2scc(-c3ccccc3O)c2-n2cccc21
GI50 (L1210 [1]): 3.7 µM

SMILES: O=C1c2scc(-c3cccc(O)c3)c2-n2cccc21
GI50 (L1210 [1]): 29 µM

SMILES: O=C1c2scc(-c3ccc(F)cc3)c2-n2cccc21
GI50 (MDA-N): 7.94 µM
GI50 (NCI-H522): 15.8 µM
GI50 (SW-620): 25.1 µM
GI50 (RXF 393): 25.1 µM
GI50 (PC-3): 31.6 µM
GI50 (CCRF-CEM): 31.6 µM
GI50 (M14 [5]): 31.6 µM

SMILES: O=C1c2scc(-c3ccc(O)c(O)c3)c2-n2cccc21
GI50 (L1210 [1]): 0.28 µM
T/C (Mus musculus [6]): 134%
T/C (Mus musculus [7]): 133%
T/C (Mus musculus [8]): 111%
T/C (Mus musculus [9]): 149%
T/C (Mus musculus [10]): 118%
T/C (Mus musculus [11]): 105%
T/C (Mus musculus [12]): 103%
T/C (Mus musculus [13]): 95%
T/C (Mus musculus [14]): 21%
T/C (Mus musculus [15]): 101%
IC50 (Tubulin): 21 µM

SMILES: COc1ccc(-c2csc3c2-n2cccc2C3=O)cc1OC
GI50 (L1210 [1]): 11.7 µM
IC50 (Tubulin): 19 µM

SMILES: CC(C)Oc1ccc(-c2csc3c2-n2cccc2C3=O)cc1
GI50 (L1210 [1]): 12.2 µM

SMILES: O=C1c2scc(-c3ccc(O)c(O)c3O)c2-n2cccc21
GI50 (L1210 [1]): 12 µM

SMILES: COc1cccc(-c2csc3c2-n2cccc2C3=O)c1
GI50 (L1210 [1]): 5.2 µM

SMILES: COc1ccc(-c2csc3c2-n2cccc2/C3=N/O)cc1
GI50 (L1210 [1]): 34.3 µM

SMILES: CCOc1ccc(-c2csc3c2-n2cccc2C3=O)cc1
GI50 (L1210 [1]): 0.43 µM

SMILES: COc1ccc(-c2c[nH]c3c2-n2cccc2C3=O)cc1OC
GI50 (L1210 [1]): 11.8 µM

SMILES: COc1ccc(C2CC(=O)c3cccn32)cc1O (stereo unspecified)
GI50 (L1210 [1]): 25 µM

SMILES: O=C1c2scc(-c3ccc(Cl)cc3)c2-n2cccc21
GI50 (M14 [16]): 50.1 µM
GI50 (MDA-N): 7.94 µM
GI50 (NCI-H522): 3.16 µM
GI50 (SW-620): 100 µM
GI50 (RXF 393): 100 µM
GI50 (PC-3): 100 µM
GI50 (CCRF-CEM): 100 µM

SMILES: O=C1c2scc(-c3ccccc3)c2-n2cccc21
GI50 (MDA-N): 15.8 µM
GI50 (NCI-H522): 12.6 µM
GI50 (SW-620): 15.8 µM
GI50 (RXF 393): 12.6 µM
GI50 (PC-3): 12.6 µM
GI50 (CCRF-CEM): 20 µM
GI50 (M14 [5]): 20 µM

SMILES: COc1ccc(-c2csc3c2-n2cccc2C3=O)cc1O
GI50 (A549): 0.045 µM
GI50 (A2780): 0.04 µM
GI50 (B16): 0.023 µM
GI50 (DU-145): 0.043 µM
GI50 (L1210 [18]): 0.015 µM
GI50 (L1210 [1]): 0.015 µM
GI50 (KB): 0.015 µM
GI50 (LS174T): 0.887 µM
Cells (L1210 [19]): 86%
T/C (Mus musculus [6]): 121%
T/C (Mus musculus [7]): 117%
T/C (Mus musculus [8]): 108%
T/C (Mus musculus [9]): 121%
T/C (Mus musculus [10]): 116%
T/C (Mus musculus [11]): 102%
T/C (Mus musculus [12]): 103%
T/C (Mus musculus [13]): 102%
T/C (Mus musculus [14]): 19%
T/C (Mus musculus [15]): 104%
IC50 [20]: 2.9 µM
GI50 (OVCAR-3): 0.031 µM
GI50 (P388): 0.021 µM
IC50 (Tubulin): 2.9 µM
GI50 (HT-29): 0.713 µM

SMILES: COc1cc(-c2csc3c2-n2cccc2C3=O)ccc1OCc1ccccc1
GI50 (L1210 [1]): 24.1 µM

Further lines, with some results ahead:

GI50 (L1210 [1]): 24.2 µM
SMILES: COc1ccc(-c2coc3c2-n2cccc2C3=O)cc1OC

GI50 (L1210 [1]): 4.9 µM
SMILES: COc1ccc(-c2csc3c2-n2cccc2C3O)cc1 (stereo unspecified)

GI50 (L1210 [1]): 36.4 µM
SMILES: COc1ccc(-c2csc3c2-n2cccc2C3=O)c(OC)c1OC

GI50 (L1210 [1]): > 100 µM
SMILES: Cc1csc2c1-n1cccc1C2=O

GI50 (L1210 [1]): 8 µM
SMILES: COc1cc(-c2csc3c2-n2cccc2C3=O)ccc1O

GI50 (L1210 [1]): 71.9 µM
SMILES: O=C1c2cccc(-c3cccs3)c2-n2cccc21

GI50 (L1210 [1]): 30.1 µM
SMILES: O=C1c2scc(-c3ccc(O)cc3)c2-n2cccc21

GI50 (L1210 [1]): 29.6 µM
SMILES: CCCCOc1ccc(-c2csc3c2-n2cccc2C3=O)cc1

GI50 (L1210 [1]): 72.2 µM
SMILES: COc1ccc(-c2cccc3c2-n2cccc2C3=O)cc1OC

GI50 (L1210 [1]): 4.2 µM
SMILES: O=C1c2scc(-c3ccc4c(c3)OCO4)c2-n2cccc21

GI50 (L1210 [1]): 9.4 µM
SMILES: COc1ccc(-c2cc3c(s2)C(=O)c2cccn2-3)cc1

GI50 (L1210 [1]): 5.4 µM
SMILES: COc1ccc(-c2csc3c2-n2cccc2C3=O)cc1OCc1ccccc1

GI50 (L1210 [1]): 18.9 µM
SMILES: COc1ccccc1-c1csc2c1-n1cccc1C2=O
Cells (L1210 [17]): 75%

GI50 (L1210 [1]): 3 µM
SMILES: COc1ccc(-c2cccc3c2-n2cccc2C3=O)cc1

GI50 (L1210 [1]): 85 µM
SMILES: O=C1c2sccc2-n2cccc21

GI50 (L1210 [1]): > 100 µM
SMILES: COc1ccc(-c2csc3nc(O)c4cccn4c23)cc1OC

GI50 (L1210 [1]): 8.8 µM
SMILES: Oc1ccc(-c2csc3nc(O)c4cccn4c23)cc1O
